Assay results reported in ChEMBL document CHEMBL5385974, “A novel BODIPY-based theranostic agent for in vivo fluorescence imaging of cerebral Aβ and ameliorating Aβ-associated disorders in Alzheimer's disease transgenic mice” (RSC Med Chem, 2024).
Calls of active or inactive are those of the source. The rule behind the calls is not given here.

Experiments:
Brain = experiment: In vivo binding affinity Amyloid beta deposits in wild type mouse brain by fluorescence staining assay; format: functional, organism-based
How it was run: (§1)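 Frozen brain sections from perfused 12-month male APP/PS1 mice or wild-type mice. Sections were stained with ThS (10 mg mL-1), washed 3 times with 50% ethanol, then incubated with 100 μM compound for 20 min at room temperature. Confocal imaging: compound Ex 638/Em 650–700 nm, ThS Ex 488/Em 500–550 nm. n = 3.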

Mus musculus [1] = experiment: Anti-alzheimer activity against 5 month old 5 x FAD mouse assessed as average radiation efficiency at 30 mg/kg, po treated for 1 month; format: functional; conditions: time 1 months, 730 h
How it was run: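 5×FAD and wild-type mice imaged by IVIS after a single intravenous injection of 2.0 mg kg-1. Imaging was done at 5 months, and again at 6 months after one month of oral treatment (30 mg kg-1) or vehicle. Ex 570 nm, Em 640 nm. Read-out is average radiation efficiency. n = 3 at 5 months, n = 4 at 6 months; mean ± SD.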

Cortical neurone [2] = experiment: Cytotoxicity against Sprague-Dawley rat primary cortical neurons assessed as cell viability at 0.1 to 5 uM measured after 24 hrs by MTT assay; format: toxicity, cell-based; conditions: dose 0.1-5 µM
Cerebral cortex = experiment: In vivo binding affinity Amyloid beta deposits in APPswe/PSEN1dE9, APP/PS1 double transgenic mouse cerebral cortex assessed as red fluorescent spot; format: functional, organism-based; how it was run: as §1
Mus musculus [3] = species: Mus musculus; experiment: Antialzheimer activity in 12 month old APP/PS1 transgenic cognitive impairment mouse model assessed as shortening of latencies to reaching platform treated continuously and measured after 3 months by water maze test; format: functional, organism-based
How it was run: (§2)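 APP/PS1 mice and wild-type littermates given oral 10 mg kg-1 (PEG400:HS15:0.9% saline = 25:15:60) or vehicle from 9 to 12 months. Tested in an 80 × 50 cm passage water maze with one correct path. Training was 1-min free swims, with guidance to the platform on failure. After 4 trainings, wrong-path errors and latency to the platform were recorded. n = 6-10.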

Mus musculus [4] = species: Mus musculus; experiment: Anti-alzheimer activity against 12 month old APP/PS1 transgenic mouse model assessed as decrease in amyloid beta plaques in brain cortex region treated continuously and measured after 3 months by ThS staining based immunofluorescence assay relative to control; format: functional, organism-based
How it was run: (§3)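 APP/PS1 mice dosed orally from 9 months of age for three months with 10 mg kg-1 in PEG400:HS15:0.9% saline = 25:15:60, or with vehicle alone. Wild-type mice were treated in parallel. ThS-stained plaques were counted by confocal imaging of hippocampus and cortex sections at 12 months. n = 3.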

Mus musculus [5] = species: Mus musculus; experiment: Anti-alzheimer activity against transgenic mouse model assessed as decrease in amyloid beta plaques in brain hippocampus region treated continuously and measured after 3 months by ThS staining based immunofluorescence assay relative to control
Cortical neurone [6] = experiment: Neuroprotective effect against Amyloid-beta induced Sprague-Dawley rat primary cortical neurons assessed as cell viability after 9 days of pretreatment with Amyloid-beta followed by incubated with 5 uM compound for 24 hrs by MTT assay; format: functional, cell-based; conditions: time 9.0 day
How it was run: (§4)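 Primary cortical neurons from newborn SD rat pups, cultured in neurobasal/B27 at 37 °C and used at day 9. Cells were exposed for 24 h to Aβ42 (1 μM final) premixed with compound at 0, 0.1, 0.25, 0.5, 1 or 5 μM final. MTT was then added for 4 h, formazan dissolved in DMSO and absorbance read at 490 nm. n = 3; mean ± SD.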

Mus musculus [7] = experiment: In vivo binding affinity Amyloid beta deposits in APP/PS1 transgenic mouse assessed as Increase in fluorescence intensity at 2 mg/kg, iv measured after 5 mins by IVIS Spectrum imaging based assay relative to wild type; format: functional, organism-based
How it was run: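 APP/PS1 and wild-type mice, 12 months old, heads shaved and anaesthetized with 1.5% isoflurane. Injected intravenously with 2 mg kg-1 in DMSO:Cremophor EL:0.9% saline = 5:10:85. Brain fluorescence was acquired sequentially by IVIS, with circular ROI analysis at 5 min. Ex 570 nm, Em Cy5.5. n = 3.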

[8] = Solubility of the compound in water; format: physicochemical; conditions: buffer
[9] = target: T1, Amyloid-beta precursor protein (Homo sapiens, UniProt P05067); experiment: Inhibition of amyloid beta 42 (unknown origin) aggregation assessed as fluorescence intensity at 0.1 equivalents measured for 24 hrs by ThT fluorescence assay
T1 sequence (P05067 whole entry): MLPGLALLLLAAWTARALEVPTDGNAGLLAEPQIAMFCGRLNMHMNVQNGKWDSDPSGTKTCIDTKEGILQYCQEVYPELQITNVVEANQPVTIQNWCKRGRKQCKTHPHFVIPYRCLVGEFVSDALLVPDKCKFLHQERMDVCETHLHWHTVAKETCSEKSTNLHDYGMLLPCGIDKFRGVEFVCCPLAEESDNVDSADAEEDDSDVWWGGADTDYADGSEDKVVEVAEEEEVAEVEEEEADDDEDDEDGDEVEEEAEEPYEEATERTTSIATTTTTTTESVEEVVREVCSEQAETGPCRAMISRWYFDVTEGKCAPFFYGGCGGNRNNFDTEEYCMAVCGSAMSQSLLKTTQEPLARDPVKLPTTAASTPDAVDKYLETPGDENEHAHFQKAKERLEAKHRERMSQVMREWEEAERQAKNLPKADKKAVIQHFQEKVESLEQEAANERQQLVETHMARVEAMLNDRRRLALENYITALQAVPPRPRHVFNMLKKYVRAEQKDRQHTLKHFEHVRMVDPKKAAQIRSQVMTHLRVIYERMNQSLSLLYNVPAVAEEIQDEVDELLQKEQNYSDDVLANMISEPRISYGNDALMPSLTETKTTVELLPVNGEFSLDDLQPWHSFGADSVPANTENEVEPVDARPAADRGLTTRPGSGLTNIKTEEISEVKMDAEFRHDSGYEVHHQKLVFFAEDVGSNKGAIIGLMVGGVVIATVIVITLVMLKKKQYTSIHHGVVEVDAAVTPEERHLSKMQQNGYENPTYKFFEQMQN
How it was run: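 Aβ42 monomer (50 μM) incubated 24 h at 37 °C with or without compound. ThT was then added from a 15 mM solution in 50 mM glycine-NaOH, and fluorescence read at Ex 425/Em 490 nm. n = 4; mean ± SD.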

[10] = target: T1, Amyloid-beta precursor protein; experiment: Inhibition of amyloid beta 42 (unknown origin) aggregation assessed as reduction in amyloid fibrils density at 50 uM measured after 24 hrs incubation by transmission electron microscopy (TEM)
How it was run: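 Aβ42 (50 μM in water) mixed 1:1 with water or 100 μM compound, then shaken at 100 rpm, 37 °C, 24 h. Samples were adsorbed on carbon-coated copper grids, negatively stained with 7.5% uranium formate and imaged by TEM at 120 kV.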

Mus musculus [11] = species: Mus musculus; experiment: Anti-alzheimer activity against 12 month old APP/PS1 transgenic mouse model assessed as decrease in amyloid beta plaques in brain hippocampus region treated continuously and measured after 3 months by ThS staining based immunofluorescence assay relative to control; format: functional, organism-based; how it was run: as §3
Mus musculus [12] = species: Mus musculus; experiment: Antialzheimer activity in 12 month old APP/PS1 transgenic cognitive impairment mouse model assessed as reduction in error time in passage water maze treated continuously and measured after 3 months by passage water maze test; format: functional, organism-based; how it was run: as §2
[13] = target: T1, Amyloid-beta precursor protein; experiment: Binding affinity to Amyloid beta (1 to 42) aggregates (unknown origin) assessed as fluorescent intensities measured after 30 mins by fluorescence spectrometry
How it was run: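 P14 (320 nM final, in EtOH) incubated 30 min at room temperature with 0, 2, 4, 6 or 8 μM Aβ42 aggregates. Aggregates were made by shaking 50 μM Aβ42 in 10 mM PBS pH 7.4 at 100 rpm, 37 °C, 24 h. Emission spectra recorded at 600–800 nm with excitation at 589 nm.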

Cortical neurone [14] = experiment: Neuroprotective effect against Amyloid-beta induced Sprague-Dawley rat primary cortical neurons assessed as reversal of Amyloid beta-induced loss of MAP2 fluorescence signal at 1 uM by immunofluorescence staining based assay; format: functional, cell-based
How it was run: (§5)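 Primary rat cortical neurons exposed to Aβ42 with or without compound. Cells were fixed in 4% PFA and blocked with 3% BSA/0.01% Triton X-100 for 1 h. Staining was anti-MAP2 (1:200) overnight at 4 °C, then Alexa Fluor 488 secondary (1:500) for 1 h, with DAPI nuclear counterstain. MAP2 fluorescence was quantified. n = 3.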

Cortical neurone [15] = experiment: Neuroprotective effect against Amyloid-beta induced Sprague-Dawley rat primary cortical neurons assessed as reversal of Amyloid beta-induced loss of MAP2/DAPI fluorescence signal at 1 uM by immunofluorescence staining based assay; format: functional, cell-based; how it was run: as §5
Hippocampus = experiment: In vivo binding affinity Amyloid beta deposits in APPswe/PSEN1dE9, APP/PS1 double transgenic mouse hippocampus assessed as red fluorescent spot; format: functional, organism-based; how it was run: as §1
Cortical neurone [16] = experiment: Neuroprotective effect against Amyloid-beta induced Sprague-Dawley rat primary cortical neurons assessed as cell viability after 9 days of pretreatment with Amyloid-beta followed by incubated with 1 uM compound for 24 hrs by MTT assay; format: functional, cell-based; conditions: time 9.0 day; how it was run: as §4
[17] = target: T1, Amyloid-beta precursor protein; experiment: Binding affinity to Amyloid beta (1 to 42) aggregates (unknown origin)
How it was run: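 Fluorescence titration in which P14 (0–200 nM, in EtOH) was incubated with 5 μM Aβ42 aggregates for 30 min at room temperature. Read in a quartz cuvette at Ex 589 nm, Em 620 nm. Kd was obtained by nonlinear regression, one-site binding. n = 3; mean ± SD.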

Row | Compound | Activity (Brain) | Activity (Mus musculus [1]) | Activity (Cortical neurone [2]) | Activity (Cerebral cortex) | Activity (Mus musculus [3]) | Activity (Mus musculus [4]) | Activity (Mus musculus [5]) | Activity (Cortical neurone [6]) | Activity (Mus musculus [7]) | solubility [8] | inhibition [9] | inhibition [10] | Activity (Mus musculus [11]) | Activity (Mus musculus [12]) | Kd [13] [nM] | Activity (Cortical neurone [14]) | Activity (Cortical neurone [15]) | Activity (Hippocampus) | Activity (Cortical neurone [16]) | Kd [17] [nM]
1 | CC1=CC(C)=[N+]2C1=C(CCCO)c1c(C)cc(/C=C/c3cnc(N(C)C)s3)n1[B-]2(F)F | inactive | 5.2 10^8(p/s/cm^2/sr)/(uW/cm^2) | Non-Toxic | Active | Active | Active | Active | Active | Active | Soluble | Dose-Dependent Effect | Active | Active | Active | 78.1 | Active | Active | Active | Active | 
2 | Cc1cc(/C=C/c2ccc(N(C)C)s2)n2c1C=C1C=CC=[N+]1[B-]2(F)F |  |  |  |  |  |  |  |  |  |  |  |  |  |  |  |  |  |  |  | 55
3 | CC1=CC(C)=[N+]2C1=C(CCCN1CCNc3ccccc31)c1c(C)cc(/C=C/c3ccc(N(C)C)s3)n1[B-]2(F)F |  |  |  |  |  |  |  |  |  |  |  |  |  |  | 27 |  |  |  |  | 
